Results taken from the RNAGym collection of RNA variant scans (doi:10.1126/science.aae0568).
Variants at the floor of the assay were thinned out.

B1: tRNA (parent)
chain: GUUCCGUUGGCGUAAUGGUAACGCGUCUCCCUCCUAAGGAGAAGACUGCGGGUUCGAGUCCCGUACGGAACG

Variants of: B1
Experiment: yeast fitness relative to wild type (ratio to wild type); higher = fitter; tRNA-Arg(CCU), competitive growth, 37 C, YPD
Method in brief: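 Changes in genotype frequencies gave Darwinian fitness relative to wild type. Frequencies were read by 100-nucleotide paired-end sequencing of gene amplicons before and after pooled Saccharomyces cerevisiae strains, carrying tRNA-Arg(CCU) gene variants at the native locus, were competed in YPD at 37°C for 24 hours in six replicates. A genotype was kept only with ≥ 100 starting reads, and estimates < 0.5 were set to 0.5.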

Row | Variant | yeast fitness
1 | A21G A45G A65C | 0.977
2 | A21G A45G C46G | 0.802
3 | A21G A45G G67A | 1
4 | A21G A45U | 0.902
5 | A21G A45U A65U | 0.674
6 | A21G A45U A69U | 1.07
7 | A21G A57G | 0.875
8 | A21G A57U | 0.97
9 | A21G A65C | 0.924
10 | A21G A65U | 0.848
11 | A21G A69C | 0.932
12 | A21G A70U | 1
13 | A21G C22A | 0.834
14 | A21G C22A C55A G67C | ≤ 0.5
15 | A21G C22A G56A | 0.763
16 | A21G C22G C29G | ≤ 0.5
17 | A21G C22G U35G A36C | 0.746
18 | A21G C22U | 0.683
19 | A21G C22U A36G U53C A57C A69U | ≤ 0.5
20 | A21G C22U A42U A69U | ≤ 0.5
21 | A21G C22U A43C | 0.57
22 | A21G C22U A45C | 0.539
23 | A21G C22U A70U | 0.619
24 | A21G C22U C24G G25C U32A C34U G39C A45G | ≤ 0.5

Row | Variant | yeast fitness
25 | A21G C22U C24U A37U A45G C46G G68C | ≤ 0.5
26 | A21G C22U C29G A45C | 0.515
27 | A21G C22U C30G G51A | 0.538
28 | A21G C22U C55U | 0.567
29 | A21G C22U C60A | ≤ 0.5
30 | A21G C22U C66U G68C | ≤ 0.5
31 | A21G C22U G41C | 0.66
32 | A21G C22U G63C A69C | 0.524
33 | A21G C22U G67A | 0.575
34 | A21G C22U U32C C33A A37G A57C | ≤ 0.5
35 | A21G C24A | 0.661
36 | A21G C24A A43U A57U C66A | 0.574
37 | A21G C24G | 0.642
38 | A21G C24G A37U C49A | ≤ 0.5
39 | A21G C24G C31G A43U | ≤ 0.5
40 | A21G C24G G48C | ≤ 0.5
41 | A21G C24U A36U C66U A69U | ≤ 0.5
42 | A21G C24U C33U | ≤ 0.5
43 | A21G C24U G44C | 0.583
44 | A21G C27A A36U A40G | 0.587
45 | A21G C27A A37U C46U C66U | ≤ 0.5
46 | A21G C27A A37U G50A | 0.531
47 | A21G C27A A37U G50A C66U | ≤ 0.5
48 | A21G C27A C34G G38A G63C | ≤ 0.5

Row | Variant | yeast fitness
49 | A21G C27A G39C C55U A65C | ≤ 0.5
50 | A21G C27A G67C | ≤ 0.5
51 | A21G C27G C29U U35G | 0.552
52 | A21G C27G C31G | 0.523
53 | A21G C27G C49U | 0.557
54 | A21G C27G G67A | ≤ 0.5
55 | A21G C27U A37U A45U C62G | ≤ 0.5
56 | A21G C27U C55A | 0.701
57 | A21G C27U G38C G68C | ≤ 0.5
58 | A21G C29A | 0.693
59 | A21G C29A A37G A42U | 0.516
60 | A21G C29A G48C | 0.57
61 | A21G C29G | 0.625
62 | A21G C29G A65U G67U | ≤ 0.5
63 | A21G C29G C55U A69C | ≤ 0.5
64 | A21G C29G U47G | ≤ 0.5
65 | A21G C29U A45U | 0.86
66 | A21G C29U A45U G67U | ≤ 0.5
67 | A21G C29U A57G | 0.602
68 | A21G C29U C31U | ≤ 0.5
69 | A21G C29U C34U C55A C60G | ≤ 0.5
70 | A21G C29U G38A C62U G67C | 0.629
71 | A21G C29U G39A A45U | 0.547
72 | A21G C29U G41C A42G U53G A57C | ≤ 0.5

Row | Variant | yeast fitness
73 | A21G C29U G41C A69U | 0.63
74 | A21G C29U G41C C55U G68C | ≤ 0.5
75 | A21G C30A C33G U47C U59A C66U | ≤ 0.5
76 | A21G C30A C33G U59A C66U | 0.535
77 | A21G C30G | 0.784
78 | A21G C30G A69C | 0.544
79 | A21G C30G C55U | 0.682
80 | A21G C30G G51C | ≤ 0.5
81 | A21G C30G G67U | ≤ 0.5
82 | A21G C30G U54G A65G G68U A70C | ≤ 0.5
83 | A21G C30U | 0.97
84 | A21G C30U G68C | 0.582
85 | A21G C31A A42G | 0.561
86 | A21G C31G | 1.05
87 | A21G C31G A45G | 0.938
88 | A21G C31G A69C | 0.755
89 | A21G C31G A70G | 0.787
90 | A21G C31G G63A | 0.774
91 | A21G C31U A37G C62G | ≤ 0.5
92 | A21G C31U G52C G68A | ≤ 0.5
93 | A21G C31U U35C A40G A65U | ≤ 0.5
94 | A21G C31U U35C C61U C66U | ≤ 0.5
95 | A21G C33A A40C | 0.527
96 | A21G C33A C49U C55G | ≤ 0.5

Row | Variant | yeast fitness
97 | A21G C33A G41C | ≤ 0.5
98 | A21G C33A G51A A57U A65U | ≤ 0.5
99 | A21G C33G G38A G63A | ≤ 0.5
100 | A21G C33G G67A | ≤ 0.5
101 | A21G C33U | 0.73
102 | A21G C33U C60A | ≤ 0.5
103 | A21G C33U C60U | 0.603
104 | A21G C33U G44C A70C | ≤ 0.5
105 | A21G C33U G51C | ≤ 0.5
106 | A21G C33U U59A | ≤ 0.5
107 | A21G C34A C55A A69C | 0.565
108 | A21G C34G | 0.598
109 | A21G C34G C61U | 0.722
110 | A21G C34G C61U A70C | 0.555
111 | A21G C34G C66U | ≤ 0.5
112 | A21G C34G G63A G67C | ≤ 0.5
113 | A21G C34U | 0.701
114 | A21G C34U A37G C60A | 0.651
115 | A21G C34U C55G | ≤ 0.5
116 | A21G C34U G48A G67A | ≤ 0.5
117 | A21G C46A A70C | 1.07
118 | A21G C46U C55G | 0.603
119 | A21G C46U C60A | ≤ 0.5
120 | A21G C46U C62U | 1.1

Row | Variant | yeast fitness
121 | A21G C46U G52C | 0.794
122 | A21G C46U G56A C61G | ≤ 0.5
123 | A21G C49A | 0.736
124 | A21G C49G | 1.13
125 | A21G C49U A70G | 0.817
126 | A21G C49U C62A | 0.602
127 | A21G C49U C62G | 0.566
128 | A21G C49U G63C | ≤ 0.5
129 | A21G C55G C66U A69C | ≤ 0.5
130 | A21G C60G | 0.667
131 | A21G C61A | 0.645
132 | A21G C61G | 0.654
133 | A21G C61G C66U A69U | ≤ 0.5
134 | A21G C61G U64G | 0.586
135 | A21G C61U | 1
136 | A21G C66A | 0.701
137 | A21G C66U A69U | 0.771
138 | A21G G23A | 0.787
139 | A21G G23A A45C G52A A69C | 0.521
140 | A21G G23A A57U A70U | ≤ 0.5
141 | A21G G23A A57U C61G | 0.623
142 | A21G G23A C27G A37U G44A C49U | 0.564
143 | A21G G23A C27G A37U G44A C49U G67C A69U | ≤ 0.5
144 | A21G G23A C27G C61U A69C | ≤ 0.5

Row | Variant | yeast fitness
145 | A21G G23A C27G G39C A45G | ≤ 0.5
146 | A21G G23A C31U | 0.528
147 | A21G G23A C31U A45C C60A C66U | ≤ 0.5
148 | A21G G23A C31U G63C A69U | ≤ 0.5
149 | A21G G23A C34G A36U A57C C66U | ≤ 0.5
150 | A21G G23A C46A | 0.543
151 | A21G G23A G52C | ≤ 0.5
152 | A21G G23A G52C C61U | ≤ 0.5
153 | A21G G23A G58C | 0.537
154 | A21G G23C | 0.676
155 | A21G G23C U28A | ≤ 0.5
156 | A21G G25C | 1.04
157 | A21G G25C A65G | 0.751
158 | A21G G25C A69C | 0.744
159 | A21G G25C C27G A42C | ≤ 0.5
160 | A21G G25C C27G A42C A43G | ≤ 0.5
161 | A21G G25C C29A C55G G68C | ≤ 0.5
162 | A21G G25C C29A G58A | 0.54
163 | A21G G38A | 0.881
164 | A21G G38C A40U G44C G67A A69C | ≤ 0.5
165 | A21G G38C G68C | ≤ 0.5
166 | A21G G39A A70G | 0.872
167 | A21G G39A G44C | ≤ 0.5
